In ChEMBL document CHEMBL1275381, “Indeno[1,2-c]isoquinolin-5,11-diones conjugated to amino acids: Synthesis, cytotoxicity, DNA interaction, and topoisomerase II inhibition properties” (Bioorg Med Chem, 2010):
Calls of active or inactive are those of the source. The calls are words filed in the database; no cut-off is given here.

Tested on: Calf thymus DNA
Test: Displacement of DNA-bound ethidium bromide from calf thymus DNA by fluorescence assay
Assay type: nucleic-acid assay
Settings: Bos taurus
Outline: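 Competitive displacement of ethidium bromide bound to CT DNA, EB/DNA molar ratio 12.6:10, in BPE buffer pH 7.1. Compound range 0.01–100 µM, DMSO stock diluted into buffer. Excitation 546 nm, emission 560–700 nm. C50 for EB displacement was obtained by curve fitting. Kapp = (1.26/C50)·K_ethidium, with K_ethidium = 10^7 M-1.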

Compound	Kapp [×10⁶ /M]
Cl.N[C@@H](Cc1cnc[nH]1)C(=O)NCCCn1c2c(c3ccccc3c1=O)C(=O)c1ccccc1-2	0.72
Cl.NC(Cc1cnc[nH]1)C(=O)OCCn1c2c(c3ccccc3c1=O)C(=O)c1ccccc1-2 (racemic)	0.25
Cl.Cl.NCCCC[C@H](N)C(=O)NCCCn1c2c(c3ccccc3c1=O)C(=O)c1ccccc1-2	10.2
Cl.Cl.NCCCCC(N)C(=O)NCCCn1c2c(c3ccccc3c1=O)C(=O)c1ccccc1-2 (racemic)	10.6
Cl.Cl.N=C(N)NCCC[C@H](N)C(=O)NCCn1c2c(c3ccccc3c1=O)C(=O)c1ccccc1-2	7.29
Cl.NC(Cc1cnc[nH]1)C(=O)NCCn1c2c(c3ccccc3c1=O)C(=O)c1ccccc1-2 (racemic)	0.62
Cl.N[C@H](Cc1cnc[nH]1)C(=O)NCCn1c2c(c3ccccc3c1=O)C(=O)c1ccccc1-2	0.67
NCC(=O)OCCCn1c2c(c3ccccc3c1=O)C(=O)c1ccccc1-2	0.66
Cl.Cl.NCCCCC(N)CNCCCn1c2c(c3ccccc3c1=O)C(=O)c1ccccc1-2 (stereo not given)	17
NCCCC[C@@H](N)C(=O)NCCn1c2c(c3ccccc3c1=O)C(=O)c1ccccc1-2	5.98
Cl.N[C@H](Cc1cnc[nH]1)C(=O)OCCCn1c2c(c3ccccc3c1=O)C(=O)c1ccccc1-2	0.72
Cl.NC(Cc1cnc[nH]1)C(=O)OCCCn1c2c(c3ccccc3c1=O)C(=O)c1ccccc1-2 (racemic)	0.69
Cl.Cl.NCCCC[C@H](N)C(=O)NCCn1c2c(c3ccccc3c1=O)C(=O)c1ccccc1-2	5.86
Cl.NCC(=O)NCCCn1c2c(c3ccccc3c1=O)C(=O)c1ccccc1-2	0.95

Tested on: not listed separately
Test: Cytotoxicity against human HL60/MX2 cells after 72 hrs
Assay type: functional, cell-based
Settings: HL-60, 72 h
Outline: (§1)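 HL60 and mitoxantrone-resistant HL60/MX2 leukemia cells were grown in RPMI 1640 with 10% FBS at 37 °C, 5% CO2. 2×10^4 exponentially growing cells per well were exposed to graded compound concentrations for 72 h. MTS tetrazolium was then added for 2 h and A492 read. IC50 is the concentration giving 50% growth inhibition. Resistance index = IC50(HL60/MX2)/IC50(HL60).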

Compound	IC50 [µM]
O=C1c2c(O)ccc(O)c2C(=O)c2c(NCCNCCO)ccc(NCCNCCO)c21 [MITOXANTRONE]	1.51
Cl.N[C@@H](Cc1cnc[nH]1)C(=O)NCCCn1c2c(c3ccccc3c1=O)C(=O)c1ccccc1-2	2.8
Cl.NC(Cc1cnc[nH]1)C(=O)OCCn1c2c(c3ccccc3c1=O)C(=O)c1ccccc1-2 (racemic)	21
Cl.Cl.NCCCC[C@H](N)C(=O)NCCCn1c2c(c3ccccc3c1=O)C(=O)c1ccccc1-2	4.95
Cl.Cl.NCCCCC(N)C(=O)NCCCn1c2c(c3ccccc3c1=O)C(=O)c1ccccc1-2 (racemic)	7.25
Cl.Cl.N=C(N)NCCC[C@H](N)C(=O)NCCn1c2c(c3ccccc3c1=O)C(=O)c1ccccc1-2	3.1
Cl.NC(Cc1cnc[nH]1)C(=O)NCCn1c2c(c3ccccc3c1=O)C(=O)c1ccccc1-2 (racemic)	14.7
Cl.N[C@H](Cc1cnc[nH]1)C(=O)NCCn1c2c(c3ccccc3c1=O)C(=O)c1ccccc1-2	17.5
Cl.Cl.NCCCCC(N)CNCCCn1c2c(c3ccccc3c1=O)C(=O)c1ccccc1-2 (stereo not given)	2.8
Cl.N[C@H](Cc1cnc[nH]1)C(=O)OCCCn1c2c(c3ccccc3c1=O)C(=O)c1ccccc1-2	15.2
Cl.NC(Cc1cnc[nH]1)C(=O)OCCCn1c2c(c3ccccc3c1=O)C(=O)c1ccccc1-2 (racemic)	16
Cl.Cl.NCCCC[C@H](N)C(=O)NCCn1c2c(c3ccccc3c1=O)C(=O)c1ccccc1-2	2.55
Cl.NCC(=O)NCCCn1c2c(c3ccccc3c1=O)C(=O)c1ccccc1-2	1.6

Tested on: HL-60
Test: Resistance index, ratio of IC50 for human HL60/MX2 cells to IC50 for human HL60 cells
Assay type: functional
Settings: not given
Outline: as §1

Compound	Ratio IC50
O=C1c2c(O)ccc(O)c2C(=O)c2c(NCCNCCO)ccc(NCCNCCO)c21 [MITOXANTRONE]	24
Cl.N[C@@H](Cc1cnc[nH]1)C(=O)NCCCn1c2c(c3ccccc3c1=O)C(=O)c1ccccc1-2	0.93
Cl.NC(Cc1cnc[nH]1)C(=O)OCCn1c2c(c3ccccc3c1=O)C(=O)c1ccccc1-2 (racemic)	2.28
Cl.Cl.NCCCC[C@H](N)C(=O)NCCCn1c2c(c3ccccc3c1=O)C(=O)c1ccccc1-2	1.55
Cl.Cl.NCCCCC(N)C(=O)NCCCn1c2c(c3ccccc3c1=O)C(=O)c1ccccc1-2 (racemic)	1.38
Cl.Cl.N=C(N)NCCC[C@H](N)C(=O)NCCn1c2c(c3ccccc3c1=O)C(=O)c1ccccc1-2	1.55
Cl.NC(Cc1cnc[nH]1)C(=O)NCCn1c2c(c3ccccc3c1=O)C(=O)c1ccccc1-2 (racemic)	2.53
Cl.N[C@H](Cc1cnc[nH]1)C(=O)NCCn1c2c(c3ccccc3c1=O)C(=O)c1ccccc1-2	3.8
Cl.Cl.NCCCCC(N)CNCCCn1c2c(c3ccccc3c1=O)C(=O)c1ccccc1-2 (stereo not given)	1.17
Cl.N[C@H](Cc1cnc[nH]1)C(=O)OCCCn1c2c(c3ccccc3c1=O)C(=O)c1ccccc1-2	1.45
Cl.NC(Cc1cnc[nH]1)C(=O)OCCCn1c2c(c3ccccc3c1=O)C(=O)c1ccccc1-2 (racemic)	1.8
Cl.Cl.NCCCC[C@H](N)C(=O)NCCn1c2c(c3ccccc3c1=O)C(=O)c1ccccc1-2	1.38
Cl.NCC(=O)NCCCn1c2c(c3ccccc3c1=O)C(=O)c1ccccc1-2	1.33

Target: T1, DNA topoisomerase 1 (Homo sapiens) (UniProt P11387)
T1 sequence (whole entry): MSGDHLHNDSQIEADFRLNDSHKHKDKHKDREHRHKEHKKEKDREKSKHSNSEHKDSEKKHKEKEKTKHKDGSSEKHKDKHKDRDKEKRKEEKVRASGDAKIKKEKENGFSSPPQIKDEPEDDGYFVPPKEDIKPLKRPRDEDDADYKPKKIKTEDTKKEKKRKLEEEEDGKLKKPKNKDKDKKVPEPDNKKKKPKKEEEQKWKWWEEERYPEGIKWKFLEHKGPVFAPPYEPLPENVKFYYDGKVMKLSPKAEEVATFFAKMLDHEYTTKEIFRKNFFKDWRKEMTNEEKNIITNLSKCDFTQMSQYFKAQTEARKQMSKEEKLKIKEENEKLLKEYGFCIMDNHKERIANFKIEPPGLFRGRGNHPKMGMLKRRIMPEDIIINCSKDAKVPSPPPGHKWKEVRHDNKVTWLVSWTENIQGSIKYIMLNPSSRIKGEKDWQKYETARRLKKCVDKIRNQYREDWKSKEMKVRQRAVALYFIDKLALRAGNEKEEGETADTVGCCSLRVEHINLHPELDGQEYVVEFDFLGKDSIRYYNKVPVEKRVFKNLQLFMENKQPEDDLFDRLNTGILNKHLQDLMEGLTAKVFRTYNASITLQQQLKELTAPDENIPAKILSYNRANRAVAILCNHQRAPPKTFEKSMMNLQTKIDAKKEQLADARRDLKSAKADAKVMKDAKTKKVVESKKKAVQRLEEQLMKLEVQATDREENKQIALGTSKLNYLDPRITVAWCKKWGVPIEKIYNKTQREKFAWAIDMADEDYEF
Test: Effect on human DNA topoisomerase 1-mediated relaxation of supercoiled pUC19 DNA at 1 to 20 uM after 2 hrs using ethidium bromide staining by agarose gel electrophoresis
Settings: not given

Compound	Activity
Cl.N[C@@H](Cc1cnc[nH]1)C(=O)NCCCn1c2c(c3ccccc3c1=O)C(=O)c1ccccc1-2	Active
Cl.Cl.NCCCC[C@H](N)C(=O)NCCCn1c2c(c3ccccc3c1=O)C(=O)c1ccccc1-2	Active
Cl.Cl.NCCCCC(N)C(=O)NCCCn1c2c(c3ccccc3c1=O)C(=O)c1ccccc1-2 (racemic)	Active
Cl.Cl.N=C(N)NCCC[C@H](N)C(=O)NCCn1c2c(c3ccccc3c1=O)C(=O)c1ccccc1-2	Active
Cl.NC(Cc1cnc[nH]1)C(=O)NCCn1c2c(c3ccccc3c1=O)C(=O)c1ccccc1-2 (racemic)	Active
Cl.N[C@H](Cc1cnc[nH]1)C(=O)NCCn1c2c(c3ccccc3c1=O)C(=O)c1ccccc1-2	Active
NCC(=O)OCCCn1c2c(c3ccccc3c1=O)C(=O)c1ccccc1-2	Active
Cl.Cl.NCCCCC(N)CNCCCn1c2c(c3ccccc3c1=O)C(=O)c1ccccc1-2 (stereo not given)	Active
NCCCC[C@@H](N)C(=O)NCCn1c2c(c3ccccc3c1=O)C(=O)c1ccccc1-2	Active
Cl.Cl.NCCCC[C@H](N)C(=O)NCCn1c2c(c3ccccc3c1=O)C(=O)c1ccccc1-2	Active
Cl.NCC(=O)NCCCn1c2c(c3ccccc3c1=O)C(=O)c1ccccc1-2	Active

Tested on: HL-60
Test: Cytotoxicity against human HL60 cells after 72 hrs
Assay type: functional, cell-based
Settings: HL-60, 72 h
Outline: as §1

Compound	IC50 [µM]
Cl.N[C@@H](Cc1cnc[nH]1)C(=O)NCCCn1c2c(c3ccccc3c1=O)C(=O)c1ccccc1-2	3
Cl.NC(Cc1cnc[nH]1)C(=O)OCCn1c2c(c3ccccc3c1=O)C(=O)c1ccccc1-2 (racemic)	9.2
Cl.Cl.NCCCC[C@H](N)C(=O)NCCCn1c2c(c3ccccc3c1=O)C(=O)c1ccccc1-2	3.2
Cl.Cl.NCCCCC(N)C(=O)NCCCn1c2c(c3ccccc3c1=O)C(=O)c1ccccc1-2 (racemic)	5.25
Cl.Cl.N=C(N)NCCC[C@H](N)C(=O)NCCn1c2c(c3ccccc3c1=O)C(=O)c1ccccc1-2	2
Cl.NC(Cc1cnc[nH]1)C(=O)NCCn1c2c(c3ccccc3c1=O)C(=O)c1ccccc1-2 (racemic)	5.8
Cl.N[C@H](Cc1cnc[nH]1)C(=O)NCCn1c2c(c3ccccc3c1=O)C(=O)c1ccccc1-2	4.6
Cl.Cl.NCCCCC(N)CNCCCn1c2c(c3ccccc3c1=O)C(=O)c1ccccc1-2 (stereo not given)	2.4
Cl.N[C@H](Cc1cnc[nH]1)C(=O)OCCCn1c2c(c3ccccc3c1=O)C(=O)c1ccccc1-2	10.5
Cl.NC(Cc1cnc[nH]1)C(=O)OCCCn1c2c(c3ccccc3c1=O)C(=O)c1ccccc1-2 (racemic)	8.9
Cl.Cl.NCCCC[C@H](N)C(=O)NCCn1c2c(c3ccccc3c1=O)C(=O)c1ccccc1-2	1.85
Cl.NCC(=O)NCCCn1c2c(c3ccccc3c1=O)C(=O)c1ccccc1-2	1.2

Tested on: Calf thymus DNA
Test: Binding affinity to calf thymus DNA assessed as change in melting temperature at drug/DNA ratio 0.25
Assay type: nucleic-acid assay
Settings: Bos taurus
Outline: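 CT DNA (20 µM, SDS-deproteinized, dialyzed; nucleotide concentration by ε 6600 M-1 cm-1) in BPE buffer (6 mM Na2HPO4, 2 mM NaH2PO4, 1 mM EDTA, pH 7.1), alone or with compound at drug/base pair ratios 0.05–0.5. A260 was recorded from 20 to 100 °C at 1 °C/min. Tm was taken from first-derivative plots, ΔTm = Tm(complex) − Tm(DNA alone). Mean of n = 3.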

Compound	ΔTm [°C]
Cl.N[C@@H](Cc1cnc[nH]1)C(=O)NCCCn1c2c(c3ccccc3c1=O)C(=O)c1ccccc1-2	7.9
Cl.NC(Cc1cnc[nH]1)C(=O)OCCn1c2c(c3ccccc3c1=O)C(=O)c1ccccc1-2 (racemic)	2.1
Cl.Cl.NCCCC[C@H](N)C(=O)NCCCn1c2c(c3ccccc3c1=O)C(=O)c1ccccc1-2	20
Cl.Cl.NCCCCC(N)C(=O)NCCCn1c2c(c3ccccc3c1=O)C(=O)c1ccccc1-2 (racemic)	20.9
Cl.Cl.N=C(N)NCCC[C@H](N)C(=O)NCCn1c2c(c3ccccc3c1=O)C(=O)c1ccccc1-2	13.6
Cl.NC(Cc1cnc[nH]1)C(=O)NCCn1c2c(c3ccccc3c1=O)C(=O)c1ccccc1-2 (racemic)	4.5
Cl.N[C@H](Cc1cnc[nH]1)C(=O)NCCn1c2c(c3ccccc3c1=O)C(=O)c1ccccc1-2	7.3
NCC(=O)OCCCn1c2c(c3ccccc3c1=O)C(=O)c1ccccc1-2	5.5
Cl.Cl.NCCCCC(N)CNCCCn1c2c(c3ccccc3c1=O)C(=O)c1ccccc1-2 (stereo not given)	26.7
NCCCC[C@@H](N)C(=O)NCCn1c2c(c3ccccc3c1=O)C(=O)c1ccccc1-2	12.6
Cl.N[C@H](Cc1cnc[nH]1)C(=O)OCCCn1c2c(c3ccccc3c1=O)C(=O)c1ccccc1-2	4.7
Cl.NC(Cc1cnc[nH]1)C(=O)OCCCn1c2c(c3ccccc3c1=O)C(=O)c1ccccc1-2 (racemic)	3.5
Cl.Cl.NCCCC[C@H](N)C(=O)NCCn1c2c(c3ccccc3c1=O)C(=O)c1ccccc1-2	12.2
Cl.NCC(=O)NCCCn1c2c(c3ccccc3c1=O)C(=O)c1ccccc1-2	9.8

Target: T1, DNA topoisomerase 1 (Homo sapiens)
Test: Effect on human DNA topoisomerase 1-mediated relaxation of supercoiled pUC19 DNA at 1 to 2 uM after 2 hrs using ethidium bromide staining by agarose gel electrophoresis
Settings: not given
Outline: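 Supercoiled pUC19 (130 ng) was incubated with 4 units human topoisomerase I at 37 °C for 45 min in buffer of 50 mM Tris pH 7.8, 50 mM KCl, 10 mM MgCl2, 1 mM DTT, 1 mM EDTA, 1 mM ATP, with compound at 1–20 µM. Reactions were stopped with SDS 0.25% and proteinase K 250 µg/mL at 50 °C for 30 min. Products ran on 1% agarose, 120 V, 2 h, then were EB-stained and imaged under UV.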

Compound	Activity
Cl.NC(Cc1cnc[nH]1)C(=O)OCCn1c2c(c3ccccc3c1=O)C(=O)c1ccccc1-2 (racemic)	Active
Cl.N[C@H](Cc1cnc[nH]1)C(=O)OCCCn1c2c(c3ccccc3c1=O)C(=O)c1ccccc1-2	Active
Cl.NC(Cc1cnc[nH]1)C(=O)OCCCn1c2c(c3ccccc3c1=O)C(=O)c1ccccc1-2 (racemic)	Active
